Data reported in PMC5568793 (Science translational medicine, 2017).

Legend:
type I collagen [1] = molecular target: T1, type I collagen (Mus musculus, UniProt P11087+Q01149); assay: PET lung signal in low dose bleomycin vascular leak; format: in vivo; conditions: day 14, 50-80 min after injection
Outline: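 Male C57Bl/6 mice received intratracheal low-dose bleomycin (0.1 U/kg) and/or FTY720 (1 mg/kg i.p. thrice weekly), with 1E6 (1 mg/kg i.p. thrice weekly) where stated, all from day 0. On day 14, under isoflurane, 68Ga probe was given as an i.v. femoral bolus. Static PET ran for 30 min starting 50 min post-injection, with CT. MLEM reconstruction was used; lung VOIs of about 65 mm3 were read as decay-corrected %ID/cc.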

type I collagen [2] = molecular target: T1, type I collagen; assay: Lung uptake of probe in bleomycin mouse model of pulmonary fibrosis; format: in vivo
Outline: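 Male C57BL/6 mice (10 weeks, 20–28 g) received transtracheal bleomycin at 2.5 U/kg in 50 μL PBS through a cervical incision; sham mice were controls. On day 14, 68Ga probe was given as an i.v. bolus via femoral vein catheter under isoflurane. Dynamic PET-CT ran for 120 min, read as decay-corrected lung VOI %ID/cc. Mice were killed 150 min post-injection and organs weighed and gamma-counted.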

[3] = mouse, in vivo, iv
type I collagen [4] = molecular target: T1, type I collagen; assay: Ex vivo lung uptake in low dose bleomycin vascular leak; conditions: day 14, 2.5 h post injection
Outline: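 Male C57Bl/6 mice, 7–8 weeks old, received a single intratracheal bleomycin dose of 0.1 U/kg in saline, with or without FTY720 at 1 mg/kg i.p. three times weekly. 3G9 or isotype 1E6 antibody was given at 1 mg/kg i.p. three times weekly. All dosing started on day 0. On day 14, 68Ga probe was given as an i.v. femoral bolus under isoflurane. Mice were killed 150 min post-injection; the left lung was weighed and gamma-counted.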

T1 sequence (P11087 152-1207 limits assumed): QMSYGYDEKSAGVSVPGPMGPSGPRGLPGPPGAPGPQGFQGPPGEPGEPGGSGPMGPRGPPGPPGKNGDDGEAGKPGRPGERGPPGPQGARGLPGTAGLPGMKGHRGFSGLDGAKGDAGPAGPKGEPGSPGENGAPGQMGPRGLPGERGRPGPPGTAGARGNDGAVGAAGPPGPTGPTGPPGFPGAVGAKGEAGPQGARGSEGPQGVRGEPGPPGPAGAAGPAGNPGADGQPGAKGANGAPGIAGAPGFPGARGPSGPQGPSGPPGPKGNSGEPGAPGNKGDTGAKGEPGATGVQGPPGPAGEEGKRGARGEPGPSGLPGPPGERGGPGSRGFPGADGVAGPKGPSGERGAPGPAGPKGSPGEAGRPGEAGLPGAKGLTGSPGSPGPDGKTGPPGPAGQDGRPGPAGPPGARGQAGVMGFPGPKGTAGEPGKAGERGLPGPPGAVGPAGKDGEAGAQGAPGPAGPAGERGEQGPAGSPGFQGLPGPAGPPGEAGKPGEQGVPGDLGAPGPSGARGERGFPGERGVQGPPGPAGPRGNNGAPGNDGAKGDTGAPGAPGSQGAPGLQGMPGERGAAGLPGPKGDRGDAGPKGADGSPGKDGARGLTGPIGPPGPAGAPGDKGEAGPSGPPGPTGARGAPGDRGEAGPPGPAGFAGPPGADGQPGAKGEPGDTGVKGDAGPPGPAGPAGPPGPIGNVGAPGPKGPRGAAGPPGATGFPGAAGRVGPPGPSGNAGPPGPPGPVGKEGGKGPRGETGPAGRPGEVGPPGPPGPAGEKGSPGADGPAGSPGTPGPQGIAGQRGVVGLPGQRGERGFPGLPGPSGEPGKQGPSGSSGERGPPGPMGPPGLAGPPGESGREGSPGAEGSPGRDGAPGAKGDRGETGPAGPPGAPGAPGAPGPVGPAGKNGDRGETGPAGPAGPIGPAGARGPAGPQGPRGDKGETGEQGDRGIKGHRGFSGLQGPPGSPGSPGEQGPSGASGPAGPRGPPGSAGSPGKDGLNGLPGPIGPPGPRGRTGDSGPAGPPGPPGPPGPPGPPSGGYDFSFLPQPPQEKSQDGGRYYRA
T1 sequence (Q01149 86-1125 limits assumed): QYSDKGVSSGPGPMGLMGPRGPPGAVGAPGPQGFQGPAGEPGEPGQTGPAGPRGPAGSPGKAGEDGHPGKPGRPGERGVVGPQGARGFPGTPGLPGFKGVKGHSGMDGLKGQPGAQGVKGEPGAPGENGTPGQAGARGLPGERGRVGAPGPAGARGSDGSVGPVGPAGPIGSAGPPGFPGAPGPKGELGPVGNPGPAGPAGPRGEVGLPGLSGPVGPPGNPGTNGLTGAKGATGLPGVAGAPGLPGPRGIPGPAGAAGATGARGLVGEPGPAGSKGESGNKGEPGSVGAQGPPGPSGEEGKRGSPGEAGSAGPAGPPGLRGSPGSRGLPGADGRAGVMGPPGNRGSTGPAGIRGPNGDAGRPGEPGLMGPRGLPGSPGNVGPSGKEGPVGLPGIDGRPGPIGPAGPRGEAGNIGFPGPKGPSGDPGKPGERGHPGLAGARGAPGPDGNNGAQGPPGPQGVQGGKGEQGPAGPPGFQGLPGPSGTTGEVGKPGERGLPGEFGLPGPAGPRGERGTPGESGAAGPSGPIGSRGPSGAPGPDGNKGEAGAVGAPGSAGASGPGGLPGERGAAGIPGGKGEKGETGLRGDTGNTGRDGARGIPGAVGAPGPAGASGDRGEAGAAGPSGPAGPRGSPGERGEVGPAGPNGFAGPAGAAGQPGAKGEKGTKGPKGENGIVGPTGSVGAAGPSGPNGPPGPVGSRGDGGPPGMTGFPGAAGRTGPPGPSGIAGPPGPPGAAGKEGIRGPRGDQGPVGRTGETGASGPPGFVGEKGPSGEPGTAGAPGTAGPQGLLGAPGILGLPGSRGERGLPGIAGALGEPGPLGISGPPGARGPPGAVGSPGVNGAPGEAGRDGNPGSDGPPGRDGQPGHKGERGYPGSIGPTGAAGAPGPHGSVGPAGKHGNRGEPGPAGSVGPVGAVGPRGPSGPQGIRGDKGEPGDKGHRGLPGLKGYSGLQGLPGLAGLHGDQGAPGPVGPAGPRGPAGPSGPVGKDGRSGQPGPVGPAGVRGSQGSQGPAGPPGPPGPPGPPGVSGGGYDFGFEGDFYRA

CC(C)C[C@H](NC(=O)[C@@H]1CSSC[C@H](NC(=O)[C@H](Cc2c[nH]cn2)NC(=O)[C@H](Cc2c[nH]c3ccccc23)NC(=O)[C@H](CCCCNC(=O)CNC(=O)CCC(C(=O)O)N2CCN(CC(=O)O)CCN(CC(=O)O)CC2)NC(=O)CCC(C(=O)O)N2CCN(CC(=O)O)CCN(CC(=O)O)CC2)C(=O)N[C@@H]([C@@H](C)O)C(=O)N[C@@H]([C@@H](C)O)C(=O)N[C@@H](CCCCNC(=O)CNC(=O)CCC(C(=O)O)N2CCN(CC(=O)O)CCN(CC(=O)O)CC2)C(=O)N[C@@H](Cc2ccccc2)C(=O)N2CCC[C@H]2C(=O)N[C@@H](Cc2c[nH]cn2)C(=O)N[C@@H](Cc2c[nH]cn2)C(=O)N[C@@H](Cc2ccc(O)cc2)C(=O)N1)C(=O)N[C@@H](Cc1ccc(O)cc1)C(=O)N[C@@H](Cc1ccc(-c2ccccc2)cc1)C(N)=O (some centres unmarked) [^68Ga-CBP8, metal not drawn]
PET lung signal (type I collagen [1]; FTY mice (FTY720 only), n=6): 1.5 ± 0.1 %ID/cc
PET lung signal (type I collagen [1]; LDB mice (low dose BM only), n=4): 1.7 ± 0.1 %ID/cc
PET lung signal (type I collagen [1]; LDBVL+1E6 mice (irrelevant antibody), n=11): 3.0 ± 0.2 %ID/cc
PET lung signal (type I collagen [1]; LDBVL+3G9 mice (anti-αvβ6 antibody), n=11): 1.9 ± 0.2 %ID/cc
ex vivo lung uptake, BM-mice day 14 relative to sham animals (type I collagen [2]; BM day 14 (n=7) vs sham (n=11)): 5 fold
probe uptake in fibrotic mouse lungs compared to control lungs (type I collagen [2]; discussion statement, mouse models of pulmonary fibrosis): 6 fold
blood half-life [3]: 32.9 ± 4.5 min
ex vivo lung uptake, LDBVL group relative to FTY group (type I collagen [4]): five times more uptake
ex vivo lung uptake, LDBVL group relative to LDB group (type I collagen [4]): three times more
ex vivo lung uptake, LDBVL+1E6 group relative to 3G9-treated group (type I collagen [4]): six times higher uptake
ex vivo lung uptake, LDBVL+1E6 group relative to LDBVL+3G9 group (type I collagen [4]): three times more uptake
